By Ki is commonly meant the equilibrium dissociation constant of an inhibitor or competing ligand from its target.

One experiment addresses D(1A) dopamine receptor (Rattus norvegicus, UniProt P18901). Briefly: Binding affinity at Dopamine receptor D1 in rat neostriatum by [3H]-SCH- 23390 displacement. The format is tissue-based, Striatum. Summed up: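 Tissue: sections of neostriatum from male Sprague–Dawley rats (250–300 g). Test substances dissolved in distilled water. Values are mean ± SEM of five to seven independent experiments, each run in triplicate.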

In another experiment the target is D(2) dopamine receptor (Rattus norvegicus, UniProt P61169). The experiment is described as follows: Binding affinity at Dopamine receptor D2 in rat neostriatum frozen sections by [3H]-spiperone displacement.
D(2) dopamine receptor, sequence (P61169 whole entry): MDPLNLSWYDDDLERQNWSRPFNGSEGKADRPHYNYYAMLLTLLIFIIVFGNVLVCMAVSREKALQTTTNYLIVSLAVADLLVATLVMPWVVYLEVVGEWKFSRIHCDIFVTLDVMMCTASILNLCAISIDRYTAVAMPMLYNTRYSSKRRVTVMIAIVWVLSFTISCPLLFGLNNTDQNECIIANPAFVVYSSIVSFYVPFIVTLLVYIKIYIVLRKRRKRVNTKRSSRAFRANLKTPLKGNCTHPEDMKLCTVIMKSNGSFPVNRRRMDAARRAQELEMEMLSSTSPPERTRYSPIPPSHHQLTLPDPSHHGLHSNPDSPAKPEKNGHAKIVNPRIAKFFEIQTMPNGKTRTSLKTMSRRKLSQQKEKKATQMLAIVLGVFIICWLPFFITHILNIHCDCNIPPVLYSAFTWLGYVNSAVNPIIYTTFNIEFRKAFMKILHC

D(1A) dopamine receptor, sequence (P18901 whole entry): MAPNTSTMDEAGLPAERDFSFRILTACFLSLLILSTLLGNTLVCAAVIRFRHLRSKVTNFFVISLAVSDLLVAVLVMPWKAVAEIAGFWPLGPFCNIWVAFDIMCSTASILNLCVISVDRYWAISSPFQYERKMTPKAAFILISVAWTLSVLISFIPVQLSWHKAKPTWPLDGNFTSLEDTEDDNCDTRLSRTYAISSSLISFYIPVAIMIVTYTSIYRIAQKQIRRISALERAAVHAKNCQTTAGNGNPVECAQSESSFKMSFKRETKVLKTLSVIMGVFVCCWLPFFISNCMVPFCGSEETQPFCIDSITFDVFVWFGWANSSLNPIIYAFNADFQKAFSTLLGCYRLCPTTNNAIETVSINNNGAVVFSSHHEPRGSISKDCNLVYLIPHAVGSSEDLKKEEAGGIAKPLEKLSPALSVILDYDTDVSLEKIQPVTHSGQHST

Consider `C=CCN(C)[C@@H]1Cc2cc(O)ccc2[C@H]1c1ccccc1` (stereo in doubt; (-)-16b), for which the inhibition constant (Ki) on D(1A) dopamine receptor and at D(2) dopamine receptor was over 1000 nM in each case.
Turning to `C=CCN(C)[C@@H]1Cc2ccc(O)cc2[C@H]1c1ccccc1` (stereo in doubt; (+)-16a), the Ki at D(1A) dopamine receptor is 3 nM; on D(2) dopamine receptor, 37.5 nM.
With `N[C@@H]1Cc2ccc(O)cc2[C@H]1c1ccccc1` (stereo in doubt; (+)-14a), the values for the inhibition constant (Ki) on D(1A) dopamine receptor and at D(2) dopamine receptor were 2.5 nM and 0.59 nM, respectively.
`CCCN(C)[C@@H]1Cc2ccc(O)cc2[C@H]1c1ccccc1` (stereo in doubt; (-)-17a): the Ki is 0.88 nM on D(1A) dopamine receptor and 0.34 nM on D(2) dopamine receptor.
For `CCCN(CCC)[C@@H]1Cc2cc(O)ccc2[C@H]1c1ccccc1` (stereo in doubt; (+)-15b), the Ki at D(1A) dopamine receptor is 1.4 nM; at D(2) dopamine receptor, over 1000 nM.
`N[C@@H]1Cc2cc(O)ccc2[C@H]1c1ccccc1` (stereo in doubt; (+)-14b): the figures for the inhibition constant Ki at D(1A) dopamine receptor and at D(2) dopamine receptor were 1.87 nM and over 1000 nM, respectively.
Consider `CCCN(CCC)[C@@H]1Cc2ccc(O)cc2[C@H]1c1ccccc1` (stereo in doubt; (+)-15a), for which the Ki on D(1A) dopamine receptor is 28.5 nM; on D(2) dopamine receptor, 51.5 nM.
The corresponding values for `N[C@@H]1Cc2ccc(O)cc2[C@H]1c1ccccc1` (stereo in doubt; (-)-14a) are 34.5 nM and 0.89 nM.
As for `CCCN(C)[C@@H]1Cc2ccc(O)cc2[C@H]1c1ccccc1` (stereo in doubt; (+)-17a), the figures for the inhibitory constant (Ki) at D(1A) dopamine receptor and on D(2) dopamine receptor were 0.9 nM and 0.3 nM, respectively.
Turning to `C=CCN(C)[C@@H]1Cc2cc(O)ccc2[C@H]1c1ccccc1` (stereo in doubt; (+)-16b), the inhibition constant Ki at D(1A) dopamine receptor and at D(2) dopamine receptor was over 1000 nM throughout.
In the case of `C[C@@]1(c2ccccc2)c2cc(O)c(O)cc2C[C@@]1(C)N`, the inhibition constant (Ki) was 5.5 nM at D(1A) dopamine receptor and over 1000 nM on D(2) dopamine receptor.
Take `CCCN(CCC)[C@@H]1Cc2cc(O)ccc2[C@H]1c1ccccc1` (stereo in doubt; (-)-15b): the results for the Ki on D(1A) dopamine receptor and on D(2) dopamine receptor were 1.76 nM and over 1000 nM, respectively.
As for `CCCN(C)[C@@H]1Cc2cc(O)ccc2[C@H]1c1ccccc1` (stereo in doubt; (-)-17b), the Ki at D(1A) dopamine receptor and at D(2) dopamine receptor was over 1000 nM in each case.
Take `N[C@@H]1Cc2cc(O)ccc2[C@H]1c1ccccc1` (stereo in doubt; (-)-14b): the Ki on D(1A) dopamine receptor was 18.7 nM; on D(2) dopamine receptor, over 1000 nM.
With `CCCN(C)[C@@H]1Cc2cc(O)ccc2[C@H]1c1ccccc1` (stereo in doubt; (+)-17b), the inhibitory constant (Ki) on D(1A) dopamine receptor and at D(2) dopamine receptor was over 1000 nM each time.
For `C=CCN(C)[C@@H]1Cc2ccc(O)cc2[C@H]1c1ccccc1` (stereo in doubt; (-)-16a), the figures for the Ki on D(1A) dopamine receptor and on D(2) dopamine receptor were 0.79 nM and 0.43 nM, respectively.
The corresponding values for `CCCN(CCC)[C@@H]1Cc2ccc(O)cc2[C@H]1c1ccccc1` (stereo in doubt; (-)-15a) are 26.4 nM and 0.84 nM.
